Experimental data from ChEMBL document CHEMBL1154185 (J Med Chem, 2009).

How the values were obtained:
A549 = assay: Growth inhibition of proapoptotic stimuli-resistant human A549 cells after 72 hrs by MTT assay; type: functional, cell-based
In short: (§1)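 Cells plated 24 h in 96-well plates (10,000-40,000 cells/mL by cell type) in MEM (5% or 10% heat-inactivated FBS; with 100 μM non-essential amino acids for WI-38 and NHDF) or RPMI 10% FBS (A549), then exposed 72 h to compound up to 100 μM; MTT reduction read at 570 nm (reference 630 nm); sextuplicate.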

[1] = Growth inhibition of proapoptotic stimuli-resistant human OE21 cells after 72 hrs by MTT assay; type: functional, cell-based
[2] = Growth inhibition of proapoptotic stimuli-sensitive human Hs683 cells after 72 hrs by MTT assay; type: functional, cell-based, Hs 683
In short: (§2)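 MTT assay. Cells were plated at 10,000–40,000 cells/mL and left 24 h to attach, then exposed to compound for 72 h (untreated controls). Formazan was read at 570 nm (reference 630 nm). Tested up to 10 μM (first panel) or up to 100 μM (second panel). Sextuplicate. U373 grown in MEM + 5% FBS; Hs683, SK-MEL-28 and B16F10 in RPMI + 10% FBS.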

[3] = Growth inhibition of proapoptotic stimuli-resistant human U373 cells after 72 hrs by MTT assay; type: functional, cell-based, U-373MG ATCC; in short: as §2
SK-MEL-28 = assay: Growth inhibition of proapoptotic stimuli-resistant human SK-MEL-28 cells after 72 hrs by MTT assay; type: functional, cell-based; in short: as §2
B16-F10 = assay: Growth inhibition of proapoptotic stimuli-sensitive mouse B16F10 cells after 72 hrs by MTT assay; type: functional, cell-based; in short: as §2
[4] = Growth inhibition of human WI38 cells after 72 hrs by MTT assay; type: cell-based; settings: WI-38, 72 h; in short: as §1
[5] = Growth inhibition of human WS1 cells after 72 hrs by MTT assay; type: cell-based; settings: WS1, 72 h; in short: as §1
NHDF = assay: Growth inhibition of human NHDF after 72 hrs by MTT assay; type: cell-based; in short: as §1

SMILES | IC50 (A549; Homo sapiens, A549, 72 h) | IC50 ([1]; Homo sapiens, OE21, 72 h) | IC50 ([2]; Homo sapiens, Hs 683, 72 h) | IC50 ([3]; Homo sapiens, U373 MG, 72 h) | IC50 (SK-MEL-28; Homo sapiens, SK-MEL-28, 72 h) | IC50 (B16-F10; Mus musculus, B16-F10, 72 h) | IC50 [4] | IC50 [5] | IC50 (NHDF) | IC50 (A549; a549) | IC50 ([1]; oe21) | IC50 ([2]; hs 683) | IC50 ([3]; u-373mg atcc) | IC50 (SK-MEL-28; sk-mel-28) | IC50 (B16-F10; b16-f10)
CC(=O)O[C@H]1[C@H]2c3cc4c(cc3CN3CCC(=C[C@@H]1OC(C)=O)[C@H]23)OCO4 | > 10 µM | > 10 µM | > 10 µM | > 10 µM | > 10 µM | > 10 µM |  |  |  |  |  |  |  |  | 
CC(=O)O[C@H]1C=C2CCN3Cc4cc5c(cc4[C@H]([C@@H]1O)[C@@H]23)OCO5 | > 10 µM | > 10 µM | > 10 µM | > 10 µM | > 10 µM | > 10 µM | 88.5 µM | > 100 µM | > 100 µM |  |  |  |  |  | 
O[C@H]1[C@H]2c3cc4c(cc3CN3CC[C@@H](C[C@@H]1O)[C@H]23)OCO4 | > 10 µM | > 10 µM | > 10 µM | > 10 µM | > 10 µM | > 10 µM |  |  |  |  |  |  |  |  | 
O[C@H]1[C@H]2c3cc4c(cc3CN3CC[C@H](C[C@@H]1O)[C@H]23)OCO4 | > 10 µM | > 10 µM | > 10 µM | > 10 µM | > 10 µM | > 10 µM |  |  |  |  |  |  |  |  | 
O[C@@H]1CC=C2CCN3Cc4cc5c(cc4[C@H]1[C@@H]23)OCO5 [CARANINE] | > 10 µM | > 10 µM | > 10 µM | > 10 µM | > 10 µM | > 10 µM |  |  |  |  |  |  |  |  | 
COc1cc2c(cc1O)[C@@H]1[C@H](O)[C@@H](O)C=C3CCN(C2)[C@H]31 [PSEUDOLYCORINE] |  |  | 7.9 µM |  | > 10 µM | 7.5 µM | 44 µM | 79.1 µM | 66.9 µM |  |  |  |  |  | 
CC(=O)O[C@H]1[C@H]2c3cc4c(cc3CN3CC[C@@H](C[C@@H]1OC(C)=O)[C@H]23)OCO4 | > 10 µM | > 10 µM | > 10 µM | > 10 µM | > 10 µM | > 10 µM |  |  |  |  |  |  |  |  | 
COC1=C[C@@H]2CCN3Cc4cc5c(cc4[C@@H]([C@H]23)[C@@H]1O)OCO5 [AMARBELLISINE] | 7.2 µM |  | 8.3 µM |  | 8.3 µM | 6.7 µM | > 100 µM | 97.6 µM | > 100 µM |  |  |  |  |  | 
C1=C2CCN3Cc4cc5c(cc4[C@H](CC1)[C@@H]23)OCO5 [LYCORENE] | > 10 µM | > 10 µM | > 10 µM | > 10 µM | > 10 µM | > 10 µM |  |  |  |  |  |  |  |  | 
O[C@H]1[C@H]2c3cc4c(cc3CN3CCC(=C[C@H]1O)[C@H]23)OCO4 | > 10 µM | > 10 µM | > 10 µM | > 10 µM | > 10 µM | > 10 µM |  |  |  |  |  |  |  |  | 
CC(=O)O[C@H]1[C@H]2c3cc4c(cc3CN3CCC(=C[C@@H]1O)[C@H]23)OCO4 | > 10 µM | > 10 µM | > 10 µM | > 10 µM | > 10 µM | > 10 µM |  |  |  |  |  |  |  |  | 
C1=C2CCN3Cc4cc5c(cc4[C@H]([C@@H]4O[C@H]14)[C@@H]23)OCO5 | 3.4 µM | 8.5 µM | 3.3 µM | 2.4 µM | 9.5 µM | 4.6 µM | 28.6 µM | 36.8 µM | 9.3 µM |  |  |  |  |  | 
CC(=O)O[C@H]1[C@H]2c3cc4c(cc3CN3CC[C@H](C[C@@H]1OC(C)=O)[C@H]23)OCO4 | > 10 µM | > 10 µM | > 10 µM | > 10 µM | > 10 µM | > 10 µM |  |  |  |  |  |  |  |  | 
c1cc2c3c(c1)-c1cc4c(cc1CN3CC2)OCO4 [ANHYDROLYCORINE] | 4.5 µM | 8.8 µM | 7.1 µM | 5.1 µM | > 10 µM | > 10 µM | 30.1 µM | 23.7 µM | 26.6 µM |  |  |  |  |  | 
O=C1C=C2CCN3Cc4cc5c(cc4[C@H]([C@@H]1O)[C@@H]23)OCO5 |  | > 10 µM | > 10 µM | > 10 µM | > 10 µM | > 10 µM |  |  |  |  |  |  |  |  | 
O[C@H]1[C@H]2c3cc4c(cc3CN3CCC(=C[C@@H]1Cl)[C@H]23)OCO4 | 3.8 µM | 9.6 µM | 3.1 µM | 2.3 µM | > 10 µM | 6.9 µM | 46 µM | > 100 µM | 72.1 µM |  |  |  |  |  | 
[O-]c1cc2c3c(c1)c1cc4c(cc1c[n+]3CC2)OCO4 [UNGEREMINE] | > 10 µM | > 10 µM | > 10 µM | 8.3 µM | > 10 µM | > 10 µM |  |  |  |  |  |  |  |  | 
O=C1c2cc3c(cc2[C@@H]2[C@H](O)[C@@H](O)C[C@H]4CCN1[C@H]42)OCO3 | > 10 µM | > 10 µM | > 10 µM | > 10 µM | > 10 µM | > 10 µM |  |  |  |  |  |  |  |  | 
C[N+]12CCC3=C[C@H](O)[C@@H](O)[C@@H](c4cc5c(cc4C1)OCO5)[C@@H]32 (some centres not stated) |  |  |  |  |  |  |  |  |  | > 10 µM | > 10 µM | > 10 µM | > 10 µM | > 10 µM | > 10 µM
COc1cc2c(cc1O)CN1CCC3=CC[C@@H](O)[C@@H]2[C@@H]31 [NORPLUVINE] | > 10 µM | > 10 µM | > 10 µM | > 10 µM | > 10 µM | > 10 µM |  |  |  |  |  |  |  |  | 
